# Columns and labels:
# Type in all cases: functional
# Plutella xylostella [1] = test: Insecticidal activity against Plutella xylostella (diamondback moth) grown on compound pre-treated fresh cabbage leaves assessed as insect mortality at 10 mg/kg measured 3 days post compound treatment by leaf-dip method; conditions: for mortality at 10 mg/kg: Plutella xylostella; for mortality: 10 mg/kg
# Outline: (§1)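 Leaf-dip stomach-toxicity assay on laboratory-reared diamondback moth. Test solutions came from a 200 mg L^-1 stock in dimethylformamide, diluted with water containing TW-20. Control leaves were treated with water and dimethylformamide. Tests were held at 25±1 °C, percentage mortality was scored 3 days after treatment, and each treatment was run three times.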
# Plutella xylostella [2] = test: Insecticidal activity against Plutella xylostella (diamondback moth) grown on compound pre-treated fresh cabbage leaves assessed as insect mortality at 25 mg/kg measured 3 days post compound treatment by leaf-dip method; conditions: for mortality at 25 mg/kg: Plutella xylostella; outline: as §1
# Plutella xylostella [3] = test: Insecticidal activity against Plutella xylostella (diamondback moth) grown on compound pre-treated fresh cabbage leaves assessed as insect mortality at 50 mg/kg measured 3 days post compound treatment by leaf-dip method; outline: as §1
# Plutella xylostella [4] = test: Insecticidal activity against Plutella xylostella (diamondback moth) grown on compound pre-treated fresh cabbage leaves assessed as insect mortality at 100 mg/kg measured 3 days post compound treatment by leaf-dip method; outline: as §1
# Plutella xylostella [5] = test: Insecticidal activity against Plutella xylostella (diamondback moth) grown on compound pre-treated fresh cabbage leaves assessed as insect mortality at 200 mg/kg measured 3 days post compound treatment by leaf-dip method; outline: as §1
# Culex pipiens pallens [6] = test: Insecticidal activity against Culex pipiens pallens (mosquito) assessed as insect mortality at 25 ug/kg measured 1 day post compound treatment; conditions: 24 h
# Outline: (§2)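 Fourth-instar Culex pipiens pallens larvae, 20 per test, were laboratory-reared and placed in 100 mL of test solution made by adding 1 mL of compound dilution to 99 mL of water. Tests were held at 25±1 °C, percentage mortality was scored 1 day after treatment, and each test was run three times.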
# Culex pipiens pallens [7] = test: Insecticidal activity against Culex pipiens pallens (mosquito) assessed as insect mortality at 50 ug/kg measured 1 day post compound treatment; conditions: 24 h; outline: as §2
# Culex pipiens pallens [8] = test: Insecticidal activity against Culex pipiens pallens (mosquito) assessed as insect mortality at 100 ug/kg measured 1 day post compound treatment; conditions: for mortality at 0.1 mg/kg: Culex pipiens, 24 h; outline: as §2
# Aphis craccivora [9] = test: Insecticidal activity against Aphis craccivora (cowpea aphid) infested tender soybean shoots exposed to 2.5 mg/kg test compound solution assessed as insect mortality measured 24 hr post compound treatment; conditions: for mortality at 2.5 mg/kg: Aphis craccivora, 24 h
# Outline: (§3)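 Soybean tender shoots carrying 60 aphids were dipped in test solutions. Solutions were made from a 200 mg L^-1 stock in dimethylformamide, diluted with water containing TW-20. Insects were laboratory-reared, tests were held at 25±1 °C, and mortality was scored.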
# Aphis craccivora [10] = test: Insecticidal activity against Aphis craccivora (cowpea aphid) infested tender soybean shoots exposed to 5 mg/kg test compound solution assessed as insect mortality measured 24 hr post compound treatment; conditions: for mortality at 5 mg/kg: Aphis craccivora, 24 h; for mortality: 5 mg/kg; outline: as §3
# Aphis craccivora [11] = test: Insecticidal activity against Aphis craccivora (cowpea aphid) infested tender soybean shoots exposed to 10 mg/kg test compound solution assessed as insect mortality measured 24 hr post compound treatment; conditions: for mortality at 10 mg/kg: Aphis craccivora, 24 h; outline: as §3
# Aphis craccivora [12] = test: Insecticidal activity against Aphis craccivora (cowpea aphid) infested tender soybean shoots exposed to 25 mg/kg test compound solution assessed as insect mortality measured 24 hr post compound treatment; outline: as §3
# Aphis craccivora [13] = test: Insecticidal activity against Aphis craccivora (cowpea aphid) infested tender soybean shoots exposed to 50 mg/kg test compound solution assessed as insect mortality measured 24 hr post compound treatment; outline: as §3
# Aphis craccivora [14] = test: Insecticidal activity against Aphis craccivora (cowpea aphid) infested tender soybean shoots exposed to 100 mg/kg test compound solution assessed as insect mortality measured 24 hr post compound treatment; outline: as §3
# Aphis craccivora [15] = test: Insecticidal activity against Aphis craccivora (cowpea aphid) infested tender soybean shoots exposed to 200 mg/kg test compound solution assessed as insect mortality measured 24 hr post compound treatment; outline: as §3
# Plutella xylostella [16] = test: Insecticidal activity against Plutella xylostella (diamondback moth) grown on compound pre-treated fresh cabbage leaves assessed as insect mortality at 5 mg/kg measured 3 days post compound treatment by leaf-dip method; conditions: for mortality at 5 mg/kg: Plutella xylostella; for mortality: 5 mg/kg; outline: as §1
# Plutella xylostella [17] = test: Insecticidal activity against Plutella xylostella (diamondback moth) grown on compound pre-treated fresh cabbage leaves assessed as insect mortality at 2.5 mg/kg measured 3 days post compound treatment by leaf-dip method; outline: as §1
Structure (SMILES),mortality at 10 mg/kg (Plutella xylostella [1]) [%],mortality at 25 mg/kg (Plutella xylostella [2]) [%],mortality at 50 mg/kg (Plutella xylostella [3]) [%],mortality at 100 mg/kg (Plutella xylostella [4]) [%],mortality at 200 mg/kg (Plutella xylostella [5]) [%],mortality at 0.05 mg/kg (Culex pipiens pallens [7]) [%],mortality at 0.1 mg/kg (Culex pipiens pallens [8]) [%],mortality at 2.5 mg/kg (Aphis craccivora [9]) [%],mortality at 5 mg/kg (Aphis craccivora [10]) [%],mortality at 10 mg/kg (Aphis craccivora [11]) [%],mortality at 25 mg/kg (Aphis craccivora [12]) [%],mortality at 50 mg/kg (Aphis craccivora [13]) [%],mortality at 100 mg/kg (Aphis craccivora [14]) [%],mortality at 200 mg/kg (Aphis craccivora [15]) [%],mortality at 5 mg/kg (Plutella xylostella [16]) [%],mortality (Culex pipiens pallens [8]) [%],also measured
CC[S+]([O-])c1c(C#N)nn(-c2c(Cl)cc(C(F)(F)F)cc2Cl)c1NC(OC)C(Cl)(Cl)Cl (stereo unspecified),0,31,86,100,100,100,100,0,76,87,96,100,100,100,–,–,mortality at 0.025 mg/kg (Culex pipiens pallens [6]): 0%
CC[S+]([O-])c1c(C#N)nn(-c2c(Cl)cc(C(F)(F)F)cc2Cl)c1NC(OCCCl)C(Cl)(Cl)Cl (stereo unspecified),32,46,100,100,100,0,100,–,0,48,100,100,100,100,0,–,–
C[S+]([O-])c1c(C#N)nn(-c2c(Cl)cc(C(F)(F)F)cc2Cl)c1NC(OCCF)C(Cl)(Cl)Cl (stereo in doubt; 7d-2),76,89,100,100,100,–,–,46,70,100,100,100,100,100,54,50,mortality at 2.5 mg/kg (Plutella xylostella [17]): 0%
CC[S+]([O-])c1c(C#N)nn(-c2c(Cl)cc(C(F)(F)F)cc2Cl)c1NC(OCCF)C(Cl)(Cl)Cl (stereo unspecified),30,46,91,100,100,20,100,43,73,100,100,100,100,100,0,–,–
C[S+]([O-])c1c(C#N)nn(-c2c(Cl)cc(C(F)(F)F)cc2Cl)c1NC(OCCCl)C(Cl)(Cl)Cl (stereo in doubt; 7e-2),79,100,100,100,100,–,–,0,68,100,100,100,100,100,56,50,mortality at 2.5 mg/kg (Plutella xylostella [17]): 0%
C[S+]([O-])c1c(C#N)nn(-c2c(Cl)cc(C(F)(F)F)cc2Cl)c1NC(OCCF)C(Cl)(Cl)Cl (stereo in doubt; 7d-1),–,–,–,–,–,–,–,–,–,–,–,–,–,–,–,20,mortality (Plutella xylostella [16]): 56%; mortality (Plutella xylostella [1]): 77%; mortality (Plutella xylostella [2]; 25 mg/kg): 92%; mortality (Aphis craccivora [9]; 2.5 mg/kg): 43%; mortality (Aphis craccivora [10]): 72%
C[S+]([O-])c1c(C#N)nn(-c2c(Cl)cc(C(F)(F)F)cc2Cl)c1NC(OCCCl)C(Cl)(Cl)Cl (stereo in doubt; 7e-1),–,–,–,–,–,40,–,–,–,–,–,–,–,–,–,100,mortality (Plutella xylostella [16]): 60%; mortality (Plutella xylostella [1]): 81%; mortality (Aphis craccivora [10]): 61%; mortality (Aphis craccivora [11]; 10 mg/kg): 96%
